Source: ChEMBL document CHEMBL3091410, “Enmein-type 6,7-seco-ent-kauranoids from Isodon sculponeatus” (J Nat Prod, 2013)

Legend:
HL-60 = test: Cytotoxicity against human HL60 cells after 48 hrs by MTS assay; type: functional, cell-based; conditions: HL-60, 48 h
In short: (§1)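 Lines obtained from ATCC, grown in RPMI-1640 or DMEM with 10% FBS at 37 °C, 5% CO2. Adherent cells seeded at 1 × 10^5 cells/mL and allowed to attach 12 h; suspension cells seeded just before dosing. Range of concentrations tested in triplicate for 48 h. MTS then added for 4 h at 37 °C, cells lysed in 20% SDS-50% DMF, OD read at 490 nm. IC50 by Reed and Muench method.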

A549 = test: Cytotoxicity against human A549 cells after 48 hrs by MTS assay; type: functional, cell-based; conditions: A549, 48 h; in short: as §1
SMMC-7721 = test: Cytotoxicity against human SMMC7721 cells after 48 hrs by MTS assay; type: functional, cell-based; conditions: SMMC-7721, 48 h; in short: as §1
MCF7 = test: Cytotoxicity against human MCF7 cells after 48 hrs by MTS assay; type: functional, cell-based; conditions: MCF7, 48 h; in short: as §1
SW480 [1] = test: Cytotoxicity against human SW480 cells after 48 hrs by MTS assay; type: functional, cell-based; conditions: SW480, 48 h; in short: as §1
RAW264.7 = test: Inhibition of LPS-stimulated NO production in mouse RAW264.7 cells after 18 hrs by Griess assay; type: functional, cell-based; conditions: RAW264.7, 18 h
In short: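 RAW264.7 macrophages, 2 × 10^5 cells/well in RPMI 1640 with 10% FBS, preincubated 24 h. Serial dilutions up to 25 μM (DMSO stock diluted in medium) given with 1 μg/mL LPS for 18 h. Supernatant mixed 1:1 with Griess reagent, in triplicate, 5 min; absorbance at 570 nm. Parallel MTS viability check under the same 18 h conditions.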

SW480 [2] = test: Potency index, ratio of cisplatin IC50 to compound IC50 for human SW480 cells; type: functional

IC50 (RAW264.7) | SMILES | IC50 (HL-60) | IC50 (A549) | IC50 (SMMC-7721) | IC50 (MCF7) | IC50 (SW480 [1]) | Ratio IC50 (SW480 [2])
– | C=C1[C@@H]2CC[C@@H]3[C@](C2)(C(=O)O[C@H]2CCC(C)(C)[C@H]4[C@H](O)OC[C@@]243)[C@@H]1O | > 40 µM | > 40 µM | > 40 µM | > 40 µM | > 40 µM | –
2.2 µM | C=C1C(=O)[C@]23C[C@H]1CC[C@H]2[C@@]12CO[C@@H](O)[C@@H]1C(C)(C)CC[C@@H]2OC3=O | 2.8 µM | 3.2 µM | 3.5 µM | 2.6 µM | 1 µM | 15
– | C=C1[C@H]2C[C@@]3(C(=O)O[C@H]4CCC(C)(C)[C@H]5[C@H](O)OC[C@@]45[C@@H]3[C@@H]3O[C@@H]32)[C@@H]1O | > 40 µM | > 40 µM | > 40 µM | > 40 µM | > 40 µM | –
– | C=C1[C@@H]2C=C[C@@H]3[C@](C2)(C(=O)O[C@H]2CCC(C)(C)[C@H]4[C@H](O)OC[C@@]243)[C@@H]1O | > 40 µM | > 40 µM | > 40 µM | > 40 µM | > 40 µM | –
– | C=C1[C@@H](O)[C@]23C[C@@]1(O)C[C@@H](O)[C@H]2[C@]12CO[C@@H]4OC[C@](C)(CC[C@@H]1OC3=O)[C@@H]42 | > 40 µM | > 40 µM | > 40 µM | > 40 µM | > 40 µM | –
– | CC1(C)[C@H](O)C[C@@H]2OC(=O)[C@@]34C[C@@H](C[C@@H](O)[C@H]3[C@]23CO[C@@H](O)[C@H]13)[C@](C)(O)C4=O | > 40 µM | > 40 µM | > 40 µM | > 40 µM | > 40 µM | –
– | C=C1C(=O)[C@]23C[C@H]1CC[C@H]2[C@@]12CO[C@@H](O)[C@@H]1C(C)(C)[C@@H](O)C[C@@H]2OC3=O [ENEMIN] | > 40 µM | > 40 µM | > 40 µM | > 40 µM | > 40 µM | –
– | C=C1C(=O)[C@]23C[C@H]1C[C@H](O)[C@H]2[C@@]12CO[C@@H](O)[C@@H]1C(C)(C)CC[C@@H]2OC3=O [EPINODOSIN] | > 40 µM | > 40 µM | > 40 µM | > 40 µM | > 40 µM | –
18.4 µM | C=C1C(=O)[C@]23C[C@H]1C[C@@H](O)[C@H]2[C@@]12CO[C@@H](O)[C@@H]1C(C)(C)CC[C@@H]2OC3=O [NODOSIN] | 15 µM | > 40 µM | 27 µM | 23.5 µM | 12.1 µM | –
– | CC(=O)O[C@H]1C(=O)[C@@]2(C)[C@H]([C@H](OC(=O)c3ccccc3)[C@]3(O)C[C@H](OC(=O)[C@H](O)[C@@H](NC(=O)c4ccccc4)c4ccccc4)C(C)=C1C3(C)C)[C@]1(OC(C)=O)CO[C@@H]1C[C@@H]2O [PACLITAXEL] | < 0.008 µM | < 0.008 µM | < 0.008 µM | < 0.008 µM | < 0.008 µM | –
9.1 µM | C=C1C(=O)[C@]23C[C@H]1C[C@@H](O)[C@H]2[C@]12CO[C@@H]4OC[C@](C)(CC[C@@H]1OC3=O)[C@@H]42 [SCULPONEATIN A] | 12.7 µM | 17.1 µM | 15.2 µM | 15 µM | 3.5 µM | –
– | C=C1[C@@H]2C[C@@H](O)[C@@H]3[C@](C2)(C(=O)O[C@H]2CC[C@@]4(C)CO[C@H]5OC[C@]23[C@H]54)[C@@H]1O [SCULPONEATIN B] | > 40 µM | > 40 µM | > 40 µM | > 40 µM | > 40 µM | –
